Rows were chosen to be rich in hits. Some 1.6% of all compounds tested hit in one or more screens of this group.
VLA-4 inh = inhibition in a human VLA-4 binding assay | P13612 | VLA-4 expressing cells, ligand binding flow cytometry | inhibition, % (about 7 µM as worked out from the volumes in the protocol) | 330,000 tested, 0.2% active | AID 2557; in the data active means inhibition above about 50%
Target sequence (P13612 whole entry, looked up): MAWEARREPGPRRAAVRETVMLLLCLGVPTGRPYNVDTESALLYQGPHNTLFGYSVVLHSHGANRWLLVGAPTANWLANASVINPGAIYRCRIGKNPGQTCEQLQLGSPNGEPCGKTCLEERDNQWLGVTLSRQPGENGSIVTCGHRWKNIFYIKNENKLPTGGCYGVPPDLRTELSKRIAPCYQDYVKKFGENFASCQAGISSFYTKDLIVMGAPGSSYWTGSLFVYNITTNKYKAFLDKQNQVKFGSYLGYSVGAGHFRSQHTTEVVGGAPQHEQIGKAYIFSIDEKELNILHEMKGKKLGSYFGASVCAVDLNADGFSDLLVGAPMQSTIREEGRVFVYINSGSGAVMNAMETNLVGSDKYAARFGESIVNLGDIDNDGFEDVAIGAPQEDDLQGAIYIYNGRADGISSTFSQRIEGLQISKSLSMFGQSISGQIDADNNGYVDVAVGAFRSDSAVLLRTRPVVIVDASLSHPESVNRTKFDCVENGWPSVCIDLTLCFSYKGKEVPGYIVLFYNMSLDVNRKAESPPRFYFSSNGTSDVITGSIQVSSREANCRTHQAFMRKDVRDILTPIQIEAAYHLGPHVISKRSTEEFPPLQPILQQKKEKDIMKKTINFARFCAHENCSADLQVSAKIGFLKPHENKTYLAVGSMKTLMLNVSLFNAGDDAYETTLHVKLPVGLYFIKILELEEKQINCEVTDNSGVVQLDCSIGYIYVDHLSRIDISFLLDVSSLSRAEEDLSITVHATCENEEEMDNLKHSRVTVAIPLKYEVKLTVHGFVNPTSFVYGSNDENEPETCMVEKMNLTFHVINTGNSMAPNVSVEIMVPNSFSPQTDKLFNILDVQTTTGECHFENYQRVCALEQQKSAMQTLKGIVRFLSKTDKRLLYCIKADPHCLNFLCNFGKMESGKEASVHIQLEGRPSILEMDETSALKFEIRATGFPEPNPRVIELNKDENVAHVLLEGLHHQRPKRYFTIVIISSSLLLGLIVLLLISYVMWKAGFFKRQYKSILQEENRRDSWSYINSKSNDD
NR2E3 ag-1 = human photoreceptor-specific nuclear receptor agonism. CHO-S Gal4-NCOR/VP16-NR2E3 two-hybrid, luciferase. 360,000 tested, 0.35% active. inhibition of corepressor binding, % at 3.98 µM. Q9Y5X4;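 active means inhibition above the mean of all tested compounds plus 3 SD, cut at about 70% in these data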;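 further: 0% = DMSO with NR2E3 transfected cells and 100% = cells lacking NR2E3 construct; higher means lower luciferase signal from less NR2E3 corepressor binding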
Rev-erbA mod = modulators of human Rev-erb alpha DNA binding | AID 1259318 | Rev-erbα–FITC-DNA binding, fluorescence polarization, 90 min | 370,000 tested, 0.79% active | activity, % at 10 µM;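 active means activity above about 14%, limit read from the data; passing the limit was not always enough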;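 further: 0% = DMSO wells with 35 nM protein and 100% = DMSO wells with 750 nM protein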
NR2E3 ag-2 = agonists of human nuclear receptor NR2E3; Q9Y5X4; 320,000 tested, 0.12% active; GST-NR2E3/biotin-RetCOR TR-FRET, 1536-well; inhibition of corepressor binding, % at 4.78 µM;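 active means percent inhibition above the cutoff of mean plus 3 SD of all tested compounds, set per screening campaign, cut at about 20% in these data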;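 further: 0% = DMSO wells and 100% = biotin wells as full block of FRET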
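Material: NR2E3–RetCOR corepressor complex | Quantity: 1.35 nM GST-tagged NR2E3 final | Schedule: 5 h at 4 °C | Replication: Singlicate compound wells | Reagent: RetCOR corepressor, biotinylated, 7 nM | Controls: Biotin wells as high control, 0.6% DMSO wells as low control | Signal: TR-FRET, Eu(K)-anti-GST donor, streptavidin-D2 acceptor, ex 340, em 617/671 nm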
PG9 binder = small molecules binding HIV-1 gp120 antibody PG9 | inhibition, % at 6.7 µM | AID 624416 | TR-FRET gp120-PG9 antibody binding | 360,000 tested, 0.43% active; in the data active means inhibition above about 8.5%
NR2E3 ag conf = NR2E3 agonism confirmed in two-hybrid assay; AID 624378; CHO-S mammalian two-hybrid NR2E3-NCOR, luciferase luminescence; inhibition, % at 3.98 µM; shares compounds with NR2E3 ag-1; 2,300 tested, 51% active;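 active means average inhibition above a cutoff equal to the mean inhibition of all tested compounds plus one SD, cut at about 70% in these data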;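 further: 0% = DMSO in NR2E3 cells and 100% = DMSO in cells lacking NR2E3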
VP16 counter = GAL4-VP16 reporter inhibition in NR2E3 agonist counterscreen | shares compounds with NR2E3 ag-1 | CHO-S GAL4-VP16 luciferase reporter, luminescence | inhibition, % at 3.98 µM | 2,300 tested, 29% active | AID 624379;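 active means mean inhibition above a cutoff equal to the average over all tested compounds plus one standard deviation, cut at about 70% in these data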;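 further: luciferase from a UAS reporter driven by GAL4-VP16 transactivation; 0% = DMSO with VP16-transfected cells and 100% = DMSO with cells lacking VP16; higher means less reporter light so more repression of VP16 activity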
* = called active by the depositor; i = inactive; x = no result shown.

SMILES	VLA-4 inh	NR2E3 ag-1	Rev-erbA mod	NR2E3 ag-2	PG9 binder	NR2E3 ag conf	VP16 counter
Cc1cccc(C(=O)NNC(=S)NC(=O)c2cccs2)c1	-15	54	-3	1	-4	46	1
COc1ccc(S(=O)(=O)Nc2ccc3c(c2)n(C)c(=O)n3C)cc1F	3	74*	7	-1	0	11	19
COc1cccc(C2C(C(=O)c3ccco3)=C(O)C(=O)N2CCN(C)C)c1OC (centres undefined)	27	13	0	-3	0	x	x
COc1ccccc1NC(=O)CSc1nnnn1-c1ccc2c(c1)OCO2	10	69	-1	-1	0	64	9
COc1ccc(C(=O)Nc2cnn(Cc3ccc(Cl)cc3)c2)cc1OC	13	63	0	0	-1	63	11
COc1ccc2cc(CN(CC3CCCO3)S(=O)(=O)c3ccccc3)c(=O)[nH]c2c1 (centres undefined)	4	-58	-5	2	-2	x	x
Cc1cccc(CSC2=CS(=O)(=O)c3ccccc3N2)c1	33	-27	-4	-2	-1	x	x
CCc1ccc(CN(C)C(=O)c2cc(COc3ccc(-n4cncn4)cc3)on2)cc1	14	80*	-4	2	1	43	44
CCCCNc1cc(C)nc(NCc2ccccc2)n1	4	83*	x	-2	x	94*	84*
Cc1ccc(-n2c(SCC(=O)Nc3ccc(OCc4ccccc4)cc3)nnc2-c2ccco2)cc1	x	x	4	x	x	x	x
Cc1nn(Cc2ccc(Cl)cc2)c(C)c1NC(=O)c1cc(-c2ccc3c(c2)OCO3)on1	14	58	-2	-1	-2	74*	51
CCOc1ccccc1NS(=O)(=O)c1ccc(-c2cnc(C3CC3)o2)cc1	19	60	-2	2	0	11	6
Cc1cccc(CSc2cccc3cccnc23)c1	-8	88*	14	3	0	-51	-104
Cc1nn(C)c(Cl)c1NC(=O)OCc1ccc(Cl)cc1Cl	-7	67	1	2	-2	91*	67
CCCCCc1c(-c2ccccc2OC)ncn1CCc1ccccc1OC	x	66	0	x	-1	62	30
CC(=NNC(=S)Nc1ccccc1)c1ccccn1	x	85*	-3	x	-3	-29	-15
O=C(NC(=S)N(CCc1ccccc1)CCc1ccccc1)c1ccco1	0	67	-3	-2	-3	-20	19
CCN1CCN(C(=O)c2cc(-c3cccnc3)nc3ccc(Br)cc23)CC1	-4	-9	7	6	7	x	x
Cc1ccsc1-c1nc(CSCC(=O)N2CCN(c3ccccc3)CC2)c(C)o1	22	58	0	4	-2	35	27
Cc1ccc2c(c1)C1CS(=O)(=O)N(CCc3ccccc3)C(=O)N1C2 (centres undefined)	x	x	-3	x	x	x	x
COc1ccc(NS(=O)(=O)c2ccc(C(=O)N3CCN(c4ccc(F)cc4)CC3)cc2)cc1	17	75*	5	x	0	74*	65
COc1cc(NC(=O)COc2cc(O)c3c(c2)OC(C)(C)CC3=O)cc(OC)c1OC	5	82*	10	-1	-1	59	84*
CC(C)(C)c1ccc(/C=N/Nc2ccc(C(=O)O)cc2)cc1	3	50	-5	0	-3	65	-33
CCN1CCN(Cc2ccc(NC(=O)c3ccc(C)c(NC(=O)c4ccno4)c3)cc2C(F)(F)F)CC1	15	37	-3	2	-3	55	15
COc1ccc(CN(CCN2CCOCC2)C(=O)c2cc(F)ccc2C)cc1OC	x	x	-5	x	x	x	x
SMILES	VLA-4 inh	NR2E3 ag-1	Rev-erbA mod	NR2E3 ag-2	PG9 binder	NR2E3 ag conf	VP16 counter
C#CCN(CC=C)C(=O)CCc1nnc(COc2ccccc2)o1	4	-35	1	6	0	x	x
O=c1[nH]c2ccc(Cl)cc2c(-c2ccccc2)c1N1CCN(CCO)CC1	6	5	-5	-1	2	x	x
CC(C)(C)c1ccc(OCC(O)CN2CCc3ccccc3C2)cc1 (centres undefined)	7	85*	9	3	0	-3	2
Cc1ccc(C#N)c(SCc2nnc(-c3ccc(Cl)cc3)o2)n1	4	72*	0	-1	0	77*	38
COc1ccccc1NS(=O)(=O)c1ccc(N/N=C/C=C/c2ccccc2[N+](=O)[O-])c([N+](=O)[O-])c1	44	4	6	0	1	x	x
C[C@H](CCC(=O)O)[C@H]1CCC2C3C(CC[C@@]21C)[C@@]1(C)CC[C@@H](O)C[C@H]1C[C@@H]3O (some centres undefined)	x	x	-3	x	x	x	x
C[C@H]1[C@@H](NC(=O)c2ccc(C(C)(C)C)cc2)CC[C@@]23CCCN2C(=O)CCC[C@@H]13	x	x	-3	x	x	x	x
C[C@@H]1[C@@H](c2ccccc2)c2cc3ccccc3nc2-c2nc3ccccc3cc2[C@@H]1C(=O)N1CCCC1	x	x	3	x	x	x	x
CC(C)CCCC(C)[C@H]1CCC2C3CC=C4C[C@@H](O)CC[C@]4(C)C3CC[C@@]21C (some centres undefined)	x	x	2	x	x	x	x
O=C(Nc1cccc(S(=O)(=O)Nc2ccc(Cl)cc2)c1)c1ccc(Cl)nc1	-8	74*	7	7	2	59	76*
Cc1ccc(S(=O)(=O)N2[C@@H](c3ccc(C(C)(C)C)cc3)C(C(=O)O)=CC[C@H]2c2ccc(C(C)C)cc2)cc1	26	-4	-29	x	1	x	x
O=C(c1cccc(-c2cncc3nccn23)c1)N1CCOCC1	x	-9	-4	x	1	x	x
COc1ccc(S[C@]2(C(=O)NCc3ccccc3)CC(=O)N[C@@H]2c2ccc(OC)cc2)cc1	x	x	4	x	x	x	x
CCOC(=O)[C@]12CCCCC/C=C\1N(Cc1ccc(OC)cc1)C(=O)[C@H]2CC(=O)N1CCCCC1	x	x	4	x	x	x	x
Cc1ccc(NC(=O)Cn2c(=O)oc3cc(S(=O)(=O)N4CCC(C)CC4)ccc32)cc1C	7	48	-6	0	3	50	53
COc1ccc(NS(=O)(=O)c2cccc(C(=O)OCC(=O)N3CCN(c4ccc(OC)cc4)CC3)c2)cc1	0	63	-3	2	-1	28	50
CCCCCOC(=O)c1[nH]c2c(c1C)C(=O)CC(c1ccco1)C2 (centres undefined)	7	52	x	8	x	-5	11
Cc1cccc(-n2ncc3c(=O)[nH]c(SCC(=O)N4CC(=O)Nc5ccccc54)nc32)c1	3	-9	0	6	2	x	x
Nc1[nH]c(C(=O)c2ccccc2)c(-c2cccc(C(F)(F)F)c2)c1C(=O)c1c[nH]c2ccccc12	x	x	2	x	-2	x	x
C[C@]1(CC/C(=C/CO)CO)[C@H](CO)CC[C@@]23COC(=O)C2=CCC[C@@H]31	7	-6	-4	3	0	x	x
O=C(C1CCN(c2ncnc3c2sc2cccc(F)c23)CC1)N1CCCCC1	x	x	-9	x	x	x	x
COC(CNC(=O)CSCc1nc(-c2ccc(SC)cc2)oc1C)OC	0	69	-1	-3	2	78*	49
Cc1ccc(Nc2c(-c3ccccn3)nc3ccc(C)cn23)cc1	1	56	-1	-2	-2	97*	61
Cc1cc(C)nc(Nc2cccc(Cl)c2)n1	8	-26	-8	x	-1	x	x
